# Screening data from PubChem BioAssay.
# A selection: hits, their analogues and other compounds. The true share with any hit is near 2.9%.
# b-catenin transl: modulators of beta-catenin nuclear translocation, primary screen, imaging, HeLa cells, immunofluorescence, high-content | 190,000 compounds, 0.3% hits | nuclear translocation activity, % at 5 µM;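 active = nuclear translocation activity above 50% at 5 µM, with a well cell count of 50 or more; inconclusive = wells under 50 cells across six images, flagged as toxic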;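 also: per-cell ratio of nuclear to cytoplasmic median beta-catenin stain intensity; plate controls were DMSO negative control for no effect and GSK-3 inhibitor IX positive control for full effect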
#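 Read-out: Nuclear/cytoplasmic beta-catenin signal ratio, % activation | Assay system: Human HeLa cell line | Times: 24 h compound exposure at 37°C, 5% CO2 | Signal: Fluorescence imaging of beta-catenin antibody stain plus DAPI | Dosing: 5 µM primary, 0.02–20 µM confirmation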
# Autophagy mod: autophagy modulators in MEF cells, primary screen, imaging, high-content, MEF GFP-LC3; calls only at 10 µM (by protocol); MEF GFP-LC3 puncta imaging; test concentration mostly 10 µM; 190,000 compounds, 0.98% hits;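 active = percentage of spot-positive cells more than 3 SD above its plate mean, without a fluorescence outlier flag or 80% toxicity; inconclusive = no clear call, values can overlap the other calls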;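 also: spot-positive cell cutoff set from DMSO-treated cells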
# Wee1 degr inh: Wee1 degradation inhibitors, primary screen, cell-based, HeLa, Wee1K328M-luciferase, luminescence; Wee1-like protein kinase (Homo sapiens), P30291; HeLa Luc-Wee1K328M stability; 100% = proteasome inhibitor MG132 effect; reporter increase, % at 5 µM; 220,000 compounds, 1.2% hits;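 active = activation above the mean of all tested compounds plus 3 SD, set per screening run, cut at about 8.8% in these data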;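 also: cells exposed to compound for 20 h before luminescence read; 0% = DMSO alone and 100% = MG132 at 30 µM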
# Target sequence (P30291 whole entry K328M): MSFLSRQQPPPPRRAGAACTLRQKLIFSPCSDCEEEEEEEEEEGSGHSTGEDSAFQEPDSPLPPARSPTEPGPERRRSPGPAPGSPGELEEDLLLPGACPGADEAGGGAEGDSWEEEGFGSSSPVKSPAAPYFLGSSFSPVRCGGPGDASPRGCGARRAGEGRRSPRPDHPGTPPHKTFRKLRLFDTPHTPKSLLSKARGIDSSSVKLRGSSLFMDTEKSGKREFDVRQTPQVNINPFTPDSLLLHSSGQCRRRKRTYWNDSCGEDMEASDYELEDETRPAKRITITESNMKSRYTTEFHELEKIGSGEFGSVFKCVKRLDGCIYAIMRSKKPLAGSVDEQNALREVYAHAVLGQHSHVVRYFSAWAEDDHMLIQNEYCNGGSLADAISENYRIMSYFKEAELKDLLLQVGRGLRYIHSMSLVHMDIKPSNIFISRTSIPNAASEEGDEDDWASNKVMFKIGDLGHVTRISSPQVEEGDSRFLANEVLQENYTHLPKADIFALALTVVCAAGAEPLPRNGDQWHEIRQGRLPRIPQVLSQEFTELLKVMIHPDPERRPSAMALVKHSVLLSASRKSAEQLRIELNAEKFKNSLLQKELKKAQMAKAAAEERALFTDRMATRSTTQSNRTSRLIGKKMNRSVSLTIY
# MT stabilizer: microtubule stabilizers in HeLa cells, primary screen, imaging, high-content imaging; HeLa tubulin immunostaining HCS, 24 h; share of cells brighter than vehicle mean+2SD; % tubulin-high responders, % at 10 µM; 200,000 compounds, 0.83% hits; AID 2205, 2009;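 active = plate Z-score above 3 for both tubulin-high and condensed-nucleus cell shares, with cell loss under 80%, at 10 µM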;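 also: anti alpha tubulin signal scored within the nucleus-defined area of each cell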
# Ins promoter up: insulin promoter activators in MIN6 cells, imaging, high-content screening, mouse beta cells; MIN6 insulin promoter-GFP reporter; stronger effect = higher value; z-score at 5 µM; 190,000 compounds, 0.3% hits; AID 1625, 2009;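 active = z-score above 3 at 5 µM with at least 500 cells counted in the well; inconclusive = wells under 500 cells, flagged as cytotoxic or low count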
# * marks the source's active call; other numbers are inactive results; i = inactive; ? = inconclusive; . = not tested or not shown; + = active, no number; ! = not confirmed by another sample.
SMILES,b-catenin transl,Autophagy mod,Wee1 degr inh,MT stabilizer,Ins promoter up
CCCC(=O)Nc1ccc(Cc2ccc(NC(=O)CCC)c(C(=O)O)c2)cc1C(=O)O,0,i,0,2,0.07
Cc1cc(NC(=O)CSc2nc3ccccc3c(=O)n2C(C)c2ccccc2)no1 (stereo not given),.,i,-1,13,-0.45
CCC1CCc2c(n(C)c3ccccc3c2=O)O1 (stereo not given),-1,i,-1,6,-0.62
COCCNC(=O)C(c1ccc(C)o1)N(C(=O)C(=O)NC1CCCCC1)c1ccc(F)cc1 (stereo not given),1,i,0,1,-1.4
CCCc1c(C(=O)Nc2cc(C(C)(C)C)on2)cnn1-c1ccccc1,-2,.,9.8*,.,-0.21
COc1ccc(OCC(=O)NNC(=O)c2cccc(O)c2)cc1,1,i,0,2,-0.27
O=C(Nc1ccccc1O)c1csc2c1CCCC2,3,i,9.4*,1,.
O=C(Nc1nccs1)c1cn(-c2ccccc2)nc1-c1ccccc1,.,i,1,34*,-0.46
N#CC1=C(N)OC2=C(CCc3ccccc32)C1c1ccccc1Cl (stereo not given),12,i,-1,18*,0.19
CCOc1ccc(-c2c(C)n([O-])c3c([n+]2=O)CCCCC3)cc1,-3,i,8.9*,4,-0.14
O=C(COC(=O)c1cc(S(=O)(=O)N2CCOCC2)ccc1O)NCC1CCCO1 (stereo not given),0,i,-1,6,3.8*
COC(=O)c1ccc(C)c(NS(=O)(=O)c2ccc(OC)cc2)c1,.,+,0,24*,-1.5
CCOc1ccc(C2=Nc3ccccc3C(c3ccc(N4CCOCC4)cc3)=NN2)cc1,.,i,-1,35*,.
O=C(CSc1ncnc2sc3c(c12)CCCCC3)NCc1ccco1,.,+,5,37,0.18
CCSc1ncc(/C=N/Nc2ccc([N+](=O)[O-])cc2)n1C,18,+,9.6*,6,-0.16
COc1cc2c(C(=O)OCCN(C)C)c(CSc3ccccc3)n(C)c2cc1Br,4,i,10*,2,0.1
CN(C)C(CNC(=S)Nc1ccc(F)cc1)c1cccnc1 (stereo not given),0,i,10*,2,.
Cc1nc2cc(N3CCCCC3)c(NC(=O)c3ccncc3)cc2c(=O)n1Cc1ccc(Cl)cc1,.,+,2,5,.
O=C(COC(=O)Cn1c(C(F)(F)F)nc2ccccc21)Nc1ccc2c(c1)OCCO2,-4,i,0,2,.
CCc1ccc(CN2CCCC(CNS(=O)(=O)c3ccc(OC)cc3)C2)cc1 (stereo not given),-1,+,2,2,-0.56
Cc1ccc(C(=O)/C=C/c2ccccc2[N+](=O)[O-])cc1,0,i,2,2,-0.04
COC(=O)c1sc2nc(C)cc(-c3ccccc3)c2c1N,-2,i,2,5,.
CCC1(c2ccc(F)cc2)NC(=O)N(CC(=O)Nc2ccc(C)c(S(=O)(=O)N3CCOCC3)c2)C1=O (stereo not given),-2,i,-2,4,-0.51
CC(C)C1Oc2ccccc2N(CC(=O)N(Cc2ccccn2)CC2CCCO2)C1=O (stereo not given),-2,i,9.2*,5,-0.13
COc1ccc2oc(=Nc3cccc(F)c3)c(C(N)=O)cc2c1,61*,i,-2,9,0.52
SMILES,b-catenin transl,Autophagy mod,Wee1 degr inh,MT stabilizer,Ins promoter up
CCOC(=O)c1c(NC(=O)CSc2nnnn2C)sc(C)c1C,2,i,-1,1,-0.03
CCN(Cc1cc2ccccc2[nH]c1=O)C(=O)c1cccc([N+](=O)[O-])c1,0,.,-2,.,-0.53
Cc1nc(N2CCC(C)CC2)c2oc3ccccc3c2n1,1,i,2,24*,-0.72
O=Nc1c(O)n(Cc2ccc(Cl)cc2)c2ccccc12,-1,i,-4,1,3*
CC1(C)Cc2ccccc2C(c2cc3ccccc3oc2=O)=N1,.,i,0,4,.
Cc1ccnc(NS(=O)(=O)c2ccc(NC(=O)c3ccc(S(=O)(=O)N4CCCC4)cc3)cc2)n1,-2,i,3,4,0
Cc1nn(Cc2ccc([N+](=O)[O-])cc2)c(=O)n1-c1ccccc1Cl,3,+,2,3,-0.8
CSc1nc2ccccc2cc1/C=C(\C#N)c1cccc(C)c1,.,i,2,27,.
CCN(CC)S(=O)(=O)c1ccc(C(=O)N(c2ccc(C)cc2)C2C=CS(=O)(=O)C2)cc1 (stereo not given),2,i,-2,5,-0.25
O=C(Cc1ccccc1)N/N=C/c1ccc2c(c1)OCO2,2,i,-1,4,1.1
COc1cc(Cl)c(C)cc1NC(=O)CN(C)Cc1cccc(OC)c1OC,-6,i,-3,6,3.4*
COc1ccc(NS(=O)(=O)c2ccc(NC(=O)c3ccccc3)cc2)nn1,0,i,11*,4,0.65
CS(=O)(=O)N1CCN(c2nnc(-c3ccccc3)c3ccccc23)CC1,0,i,-2,4,-0.91
Cc1ccc(N=Nc2c(N)[nH]n3c(=O)c4c(nc23)CCCC4)cc1,2,i,-1,24*,0
CCC1(C)Cc2c(sc3c2c2ncnn2c2nnc(SCC(=O)NCc4ccco4)n32)CO1 (stereo not given),-2,i,2,13*,0.41
Cc1ccc(-n2c3c(c(=O)[nH]c2=O)C(C(F)(F)F)(C(F)(F)F)NC(=O)N3)cc1,-1,i,2,3,3*
CCOC(=O)CC(NS(=O)(=O)c1ccc(OC)c(C)c1)c1cccc([N+](=O)[O-])c1 (stereo not given),-2,+,0,2,.
Cc1ccc(S(=O)(=O)N(C)C)cc1NC(=O)COC(=O)c1ccc2c(c1)OCCO2,-1,i,0,1,-0.62
COC(=O)Nc1ccc(S(=O)(=O)N2c3ccccc3CCC2C)cc1 (stereo not given),8,i,1,19*,0.58
Cc1ccc2nc(-c3ccc4c(c3)OCCO4)cn2c1,56*,.,-3,.,0.1
O=c1[nH]c(NCc2ccco2)nnc1Cc1ccccc1Cl,3,i,0,59*,0.57
COc1ccc2c(C(=O)CN(C)C3CCCCC3)c[nH]c2c1,-3,i,-2,4,4.5*
O=[N+]([O-])c1ccc(N/N=C\c2cccn2-c2ccccc2)nc1,2,+,-2,7,0.7
CCN(CC)c1ccc(/C=N/n2nnnc2N)c(O)c1,.,i,-2,24*,1.5
O=c1cc(N2CCCCC2)c(-c2ccccc2)nn1Cc1c(Cl)cccc1Cl,.,i,0,2,.
O=C(c1ccco1)N1CCN(C(=O)c2cnn3c2NC(c2cccs2)CC3C(F)(F)F)CC1 (stereo not given),.,i,-1,3,.
COc1cccc(C(=O)c2c(C)c(CCC#N)n3ccccc23)c1OC,-1,i,-3,5,0.71
C=CCNC(=O)CC1C(=O)NCCN1Cc1ccc(-c2ccccc2)cc1 (stereo not given),2,i,11*,4,-0.12
